Screens as filed in PubChem BioAssay.
M1 ag – human M1 muscarinic receptor agonists, primary screen, Fluo-8 calcium fluorescence, CHO-K1 cells, HTS; hit rate 0.33% among 360,000; Muscarinic acetylcholine receptor M1 (Homo sapiens), P11229; activation, % at 3 µM; CHO-K1 hM1, agonist mode; 0% DMSO, 100% acetylcholine EC100;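 active means activation above the run's mean compound activation plus 3 SD, cut at about 16% in these data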;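 further: peak over basal fluorescence ratio within a 140 s kinetic read after compound addition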
m5-HT2A agonist – mouse Htr2a agonists via beta-arrestin recruitment, primary screen, cell-based, luminescence | 5-hydroxytryptamine receptor 2A (Mus musculus), P35363 | CHO-K1 mHTR2A beta-arrestin complementation; percent of 30 µM serotonin response | activation, % at 7.6 µM | hit rate 0.66% among 360,000 | AID 624169, 2012;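 active means activation above a run cutoff, the mean activation of all tested compounds plus 3 SD, cut at about 14% in these data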;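 further: 0% = plate median of compound wells and 100% = 30 µM serotonin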
Target sequence (P35363 whole entry, looked up): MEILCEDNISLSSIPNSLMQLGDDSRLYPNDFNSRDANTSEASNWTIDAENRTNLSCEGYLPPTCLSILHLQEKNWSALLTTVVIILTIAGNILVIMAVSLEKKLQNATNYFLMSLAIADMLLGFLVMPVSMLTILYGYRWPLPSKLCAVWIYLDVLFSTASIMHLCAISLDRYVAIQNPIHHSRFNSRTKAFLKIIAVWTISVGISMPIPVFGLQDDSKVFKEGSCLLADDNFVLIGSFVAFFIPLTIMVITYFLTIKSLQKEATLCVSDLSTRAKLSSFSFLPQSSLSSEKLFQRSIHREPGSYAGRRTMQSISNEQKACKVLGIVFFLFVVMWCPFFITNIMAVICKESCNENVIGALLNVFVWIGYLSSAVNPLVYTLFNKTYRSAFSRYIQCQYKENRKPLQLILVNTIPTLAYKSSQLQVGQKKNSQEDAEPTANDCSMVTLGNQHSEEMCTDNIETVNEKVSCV
TAAR1 antagonist – human TAAR1 antagonists, primary screen, Fluo-8 calcium fluorescence, CHO RD-HGA16 cells; Trace amine-associated receptor 1 (Homo sapiens), Q96RJ0; inhibition, % at 3 µM; antagonist; AID 624466, 2012; hit rate 1.5% among 360,000;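 active means inhibition above a per-plate cutoff, the mean inhibition of test compounds on that plate plus 3 SD, cut at about 49% in these data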;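 further: 0% = DMSO plus EC80 beta-PEA response and 100% = DMSO alone without agonist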
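System: RD-HGA16 CHO cells with stable hTAAR1 and Gα16 | Probe or stimulus: EC80 β-phenethylamine stimulus | Dosing: 3 µM, single point | Times: Dye loading 75 min at 37 °C, then 30 min room temperature | Measured by: Fluo-8 calcium-sensitive fluorescence | Read-out basis: % inhibition of agonist calcium response | Replicates: n of 1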
CHRM1 antagonist – human M1 muscarinic receptor antagonists, primary screen, CHO-K1 cells, Fluo-8 calcium fluorescence, 1536-well; hit rate 1.3% among 360,000; Muscarinic acetylcholine receptor M1 (Homo sapiens), P11229; AID 588852, 2011; inhibition, % at 3 µM; CHO-K1 hM1, ACh EC80 antagonist;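 active means percent inhibition above its own plate's cutoff, namely the mean of that plate's compound wells plus 3 SD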;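 further: peak over basal fluorescence ratio during 140 s after agonist addition; 0% = ACh EC80 plus DMSO and 100% = DMSO alone without agonist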
CHRM1 PAM – human M1 muscarinic receptor positive allosteric modulators, primary screen, CHO-K1 cells, Fluo-8 calcium fluorescence, 1536-well; CHO-K1 hM1, ACh EC20; 0% = ACh EC20, 100% = maximal ACh; hit rate 0.088% among 360,000; activation, % at 3 µM; AID 588819, 2011; Muscarinic acetylcholine receptor M1 (Homo sapiens), P11229; in the data active means activation above about 19%, passing the limit was not always enough
TAAR1 agonist – human TAAR1 agonists, primary screen, Fluo-8 calcium fluorescence, CHO RD-HGA16 cells | vehicle wells 0%, saturating PEA agonist 100% | activation, % at 3 µM | hit rate 0.99% among 360,000;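 active means activation above the mean activation of all test compounds in the run plus 3 SD, cut at about 38% in these data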
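Assay system – CHO-derived RD-HGA16 cells with stable Gα16 and human TAAR1 · Compound dosing – one-point dosing at 3 µM (nominal) · Incubation – 17-24 h seeding, 75 min 37 °C dye, 30 min RT · Measured by – kinetic Fluo-8 calcium fluorescence · Control set – DMSO vehicle as 0%, PEA at EC100 as 100% · Repeats – single well for each compound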
TAAR1 ag conf – human TAAR1 agonists, retest of hits, confirmation, Fluo-8 calcium fluorescence, CHO RD-HGA16 cells; shares compounds with TAAR1 agonist; scaled: DMSO 0%, maximal phenethylamine 100%; activation, % at 3 µM; hit rate 82% among 2,400; AID 651783, 2012;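 active means activation above a cutoff set at the run's mean compound activation plus 3 SD, cut at about 39% in these data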
Ga16 ag counter – nonselective calcium mobilization agonists, CHO-Ga16 cells, counter-screen for hTAAR1 agonist project, cell-based, fluorescence, CHO-Ga16 parental line; shares compounds with TAAR1 agonist; activation, % at 3 µM; hit rate 50% among 2,400; Fluo-8 calcium fluorescence; normalized to maximal ATP response, DMSO zero; AID 651787, 2012;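 active means activation above the run cutoff, the mean activation over all tested wells plus 3 SD, cut at about 12% in these data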;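 further: 0% = DMSO wells and 100% = maximal ATP response on the peak over basal ratio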
TAAR1 desensitize – TAAR1 desensitization by agonist hits, confirmation, counter-screen for TAAR1 agonist project, cell-based, fluorescence, tachyphylaxis; shares compounds with TAAR1 agonist; hit rate 46% among 2,400; CHO RD-HGA16 hTAAR1, Fluo-8 calcium, beta-PEA response inhibition; inhibition, % at 3 µM; AID 651951, 2012;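 active means inhibition above the run cutoff, the mean inhibition of all test compounds plus 3 SD, cut at about 49% in these data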;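 further: beta-PEA stimulus applied at its EC80; loss of beta-PEA calcium signal after compound pretreatment read as receptor desensitization; 0% = DMSO with beta-PEA at EC80 and 100% = DMSO alone without agonist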
Ga16 antag count – inhibition of ATP-evoked calcium response in CHO-Ga16 cells, counter-screen for TAAR1 agonist project, cell-based, fluorescence; shares compounds with TAAR1 agonist; CHO-Ga16 ATP-induced calcium, Fluo-8 fluorescence; inhibition, % at 3 µM; hit rate 39% among 2,400; AID 651952, 2012;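 active means inhibition above the plate's mean compound inhibition plus 3 SD, computed per plate, cut at about 22% in these data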;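 further: 0% = EC80 ATP with DMSO and 100% = DMSO wells without ATP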
* hit, by the source's call; . = not tested or not shown. Compounds with a hit are over-represented: about 3.9% of the library has one in this group of screens.

SMILES	M1 ag	m5-HT2A agonist	TAAR1 antagonist	CHRM1 antagonist	CHRM1 PAM	TAAR1 agonist	TAAR1 ag conf	Ga16 ag counter	TAAR1 desensitize	Ga16 antag count
Nc1ccc(-c2nc3ccc(N)cc3[nH]2)cc1	-4.6	5.0	8.6	2.6	6.1	13.4	.	.	.	.
O=C(Nc1cccnc1)c1ccc(Cl)c(Cl)c1	3.7	4.7	10.2	-10.4	4.1	47.4*	40.8*	41.7*	15.0	11.6
Clc1ccc(-c2ccc(C=Nc3ccc(N4CCOCC4)cc3)o2)cc1	-7.9	-1.9	-1.9	-11.7	-7.9	54.0*	27.3	15.0*	15.9	18.0
CN(c1ccccc1)S(=O)(=O)c1cccc(C(=O)OCC(=O)Nc2ccc(C(N)=O)cc2)c1	-3.0	-8.8	27.0	-10.7	-2.2	7.9	.	.	.	.
Cc1nc([N+](=O)[O-])c(Br)n1Cc1ccc(Cl)c(Cl)c1	-1.1	-4.4	36.8	-8.7	5.0	51.0*	9.5	4.8	18.1	12.9
O=C1CCc2ccc(NS(=O)(=O)c3ccc(F)cc3)cc2N1	-3.3	2.5	-8.3	-6.1	7.9	9.1	.	.	.	.
Cc1ccccc1-c1nnc(SCC(=O)N(C)c2c(N)n(Cc3ccccc3)c(=O)[nH]c2=O)n1C	-3.7	-6.7	-9.1	-7.2	5.4	0.5	.	.	.	.
Cc1ccc(Nc2nc(N)c3ccccc3n2)cc1C	-5.5	-3.9	6.5	-12.1	4.2	67.5*	67.0*	1.6	53.9*	2.6
COc1ccc(O)c(/C=N/NC(=O)c2c(C)nnn2-c2nonc2N)c1	-6.3	-4.5	-5.8	-6.2	1.3	0.3	.	.	.	.
O=C(NCC(c1ccco1)N1CCc2ccccc2C1)c1ccc(Br)cc1 (configuration not stated)	-7.3	-10.4	19.7	-7.7	0.2	45.4*	23.5	2.2	10.9	12.8
NC(CSCc1ccccc1Cl)C(=O)O (configuration not stated)	-4.3	-1.8	-13.5	-4.4	6.3	4.4	.	.	.	.
CC1(c2ccccc2)NC(=O)N(CC(=O)N2CCc3ccccc32)C1=O (configuration not stated)	6.3	3.7	-27.0	-12.8	3.4	48.1*	17.2	8.5	-0.7	9.2
Cc1cc(C(=O)NNC(=O)NC(C)C)no1	-0.9	1.2	2.1	-0.1	-0.3	10.8	.	.	.	.
COc1ccc(C2=NS(=O)(=O)N(C)C(C(=O)N3CCC(C)CC3)=C2)cc1	-0.7	0.4	-5.9	-4.5	0.9	1.2	.	.	.	.
COc1ccc(-c2noc(CCC(=O)NCCc3ccccc3)n2)cc1	-1.4	1.5	-1.0	-2.4	2.0	50.8*	62.3*	4.2	31.5	9.9
Cn1nc(Oc2ncc(C(F)(F)F)cc2Cl)cc1C(F)(F)F	-4.0	1.2	6.5	1.6	-0.6	7.9	.	.	.	.
COc1cccc(NC(=O)N2CCc3ccccc3C2)c1	-3.7	-0.8	-0.6	-0.4	0.1	46.5*	52.9*	1.2	13.6	10.2
c1ccc(SCCN2CCc3ccccc3C2)cc1	-9.2	-6.4	-6.2	0.9	-1.9	70.3*	80.0*	-1.0	37.2	1.2
Cc1ccccc1C(=O)Oc1cc(N)n(S(=O)(=O)c2ccccc2)n1	-7.5	-4.4	40.8	-4.4	-1.3	83.8*	8.3	0.7	-8.0	10.1
COc1cccc(-c2cnc3c(NC(C)=O)cc(-c4ccc(OC)c(OC)c4)cn23)c1	-4.7	-2.5	-19.9	0.8	-4.8	2.5	.	.	.	.
COc1ccc(/C=N/NC(=O)c2nnn(-c3nonc3N)c2-c2cccc(OC)c2)cc1	38.5*	-3.9	74.8*	-8.3	3.6	149.3*	120.9*	86.5*	72.0*	32.2*
CCOC(=O)C1CCCN(CCC(=O)Nc2ccc(C)c(C)c2)C1 (configuration not stated)	14.6	-6.1	12.8	1.3	-6.6	9.8	.	.	.	.
CC(=O)Nc1ccc(NC(=O)COc2ccc(-c3ccc(C#N)cc3)cc2)cc1	-1.7	11.2	-6.1	-0.1	3.8	1.1	.	.	.	.
Cc1ccc(CCNC(=O)C2CCN(S(=O)(=O)c3cccc4nsnc34)CC2)cc1	-3.0	-0.7	56.4*	-6.7	6.2	76.8*	1.4	3.7	15.7	18.7
O=C(NCCCN1CCCC1=O)c1c(O)nc2sccn2c1=O	-0.9	2.0	9.3	-9.2	7.9	1.0	.	.	.	.
COc1ccc2c(CC(=O)N3CCc4ccccc43)coc2c1	-3.9	-0.5	9.9	2.3	-2.2	3.3	.	.	.	.
Cc1ccccc1OCC(=O)N1CCc2ccccc2C1	-5.1	1.1	19.2	-10.0	3.9	42.0*	88.5*	1.8	31.1	-2.9
C=CCOc1cccn2c(N(C)C(=O)c3ccc(OC)cc3)c(CC)nc12	-3.0	5.5	-17.3	-15.2	8.7	-0.1	.	.	.	.
